This is an account of results in ChEMBL document CHEMBL1146041, “Synthesis and SAR of pyrrolotriazine-4-one based Eg5 inhibitors” (Bioorg Med Chem Lett, 2006).

What all share (assay type): ADME, organism-based
Holding throughout (set-up): dose 10 mg/kg

Series [1] is described as follows: Volume of distribution in mouse at 10 mg/kg. To be noted: in vivo, read-out: Vdss. The method in brief:
(§1)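 Mice (n = 3) dosed at 10 mg/kg in 50% PEG400/50% water; pharmacokinetic parameters given as mean ± deviation.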

A short description of series [2]: Half life in mouse at 10 mg/kg. To be noted: in vivo. The method in brief: as §1
The nature of series [3]: Mean residence time in mouse at 10 mg/kg. To be noted: in vivo. The method in brief:
as §1

Series [4] in a line: Clearance in mouse at 10 mg/kg. The settings on record: in vivo. The method in brief:
as §1

Broadly, the half-life is how long it takes for the measured level to halve. Read a high half-life as slow loss. The term MRT denotes a mean duration of stay, worked out from the concentration-time curve. As a reminder, the clearance is the rate of elimination divided by the concentration. Low values mean a low capacity for elimination, high ones a high capacity for elimination. For `Cc1ccc(C(=O)N(CCCN)C(c2nn3c(Cl)ccc3c(=O)n2Cc2ccccc2)C2CC2)cc1` (centres undefined), the Vd in series [1] is 5.9 L/kg. In series [2], this compound gave a half-life of 4.5 h. Further, the MRT in series [3] was determined as 6.5 h. This compound also had a clearance in series [4] of 16 mL/min/kg.
